Source: paper PMC12627342 (Journal of Advanced Research, 2025)

Experiments:
all bacteria tested = test: Geometric mean of MICs and selectivity index, all bacteria; assay type: cell-based; conditions: geometric mean of MICs against all bacteria
Summary of the method: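 Geometric mean of the broth-microdilution MICs (μM) across all bacterial strains tested. It serves as the denominator of the selectivity index, SI = HC₅₀ (μM) / GM.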

S. aureus (MDR) = test: MIC assay; assay type: cell-based; conditions: Gram-positive
Summary of the method: (§1)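 Broth microdilution: test compound dissolved in physiological saline, two-fold serially diluted across wells (50 μL broth each). 50 μL bacterial suspension added (1.0 × 10⁶ CFU/mL). Incubation 16 h at 37 °C with constant agitation. MIC read visually together with absorbance at 600 nm. Each sample run in triplicate.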

A. baumannii (MDR) = test: MIC assay; assay type: cell-based; conditions: Gram-negative
Summary of the method: as §1

Gram-positive bacteria = test: Geometric mean of MICs and selectivity index, Gram-positive bacteria; assay type: cell-based; conditions: geometric mean of MICs
C. freundii (MDR) = test: MIC assay; assay type: cell-based; conditions: Gram-negative
Summary of the method: as §1

B. subtilis ATCC 6633 = test: MIC assay; assay type: cell-based; conditions: B. subtilis ATCC 6633, Gram-positive
Summary of the method: as §1

Gram-negative bacteria = test: Geometric mean of MICs and selectivity index, Gram-negative bacteria; assay type: cell-based; conditions: geometric mean of MICs
E. coli ATCC 25922 = test: MIC assay; assay type: cell-based; conditions: E. coli ATCC 25922, Gram-negative
Summary of the method: as §1

E. aerogenes (MDR) = test: MIC assay; assay type: cell-based; conditions: Gram-negative
Summary of the method: as §1

Hemolytic assay = assay type: cell-based, human
Summary of the method: (§2)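 Human erythrocytes from heparinised blood, washed three times in PBS (centrifuged 1800 rpm, 4 °C, 5 min), used as a 5 % (v/v) suspension. Peptide two-fold dilutions in PBS, final 0.78–50 μM. Incubation 1 h at 37 °C, then 3000 rpm for 5 min; supernatant hemoglobin read at A405. Controls: PBS (0 %) and 1 % Triton X-100 (100 %). Five replicates; HC₅₀ derived as median hemolytic concentration.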

Plasma stability by HPLC = assay type: in vitro ADME; conditions: human, human plasma 25 % (v/v)
Summary of the method: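 An 8 mM aqueous stock of peptide (1 mL) was added to 3 mL of 25 % (v/v) human plasma and incubated at 37 °C with agitation, sampling from 0–48 h and up to 14 days. Each sample was quenched with an equal volume of 90 % acetonitrile/10 % TFA, cooled to 4 °C and spun at 10000 rpm for 10 min. Supernatant was quantified by HPLC against standard curves (0.0625–8 mM). Triplicates.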

Cytotoxicity assay = assay type: cell-based, human
Summary of the method: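 293T human embryonic kidney cells were seeded and grown 24 h, then exposed for 24 h to a concentration series of test compound in DMEM. CCK-8 reagent was added for 2 h at 37 °C, and absorbance was read at 450 nm. Five replicates per sample.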

[1] = test system: human red blood cells (hRBCs); test: Hemolytic assay; assay type: cell-based; conditions: median hemolytic concentration, 5 % hRBCs, 1 h, 37 °C
Summary of the method: as §2

[2] = commercially available antimicrobial peptide drug; cited from earlier work

Ac-GLRKFLRKFFNKIKR-NH2 [P-α, Ac-GLRKFLRKFFNKIKR-NH2]
GMall (all bacteria tested): 7.02 µM | MIC (S. aureus (MDR)): 6.25 µM | MIC (A. baumannii (MDR)): 6.25 µM | GM+ (Gram-positive bacteria): 6.25 µM | MIC (C. freundii (MDR)): 6.25 µM | MIC (B. subtilis ATCC 6633): 6.25 µM | GM- (Gram-negative bacteria): 14.87 µM | MIC (E. coli ATCC 25922): 6.25 µM | MIC (E. aerogenes (MDR)): 12.5 µM | hemolysis at 50 µM (Hemolytic assay): 1.5% | half-life at 2 mM (Plasma stability by HPLC): 15.3 h

Polymyxin B [reference compound]
MIC (S. aureus (MDR)): 25 µM | MIC (A. baumannii (MDR)): 0.78 µM | MIC (B. subtilis ATCC 6633): 1.56 µM | MIC (E. coli ATCC 25922): 0.78 µM

Ac-GLRKLLRKFLNKIKR-NH2 [P-α-04, Ac-GLRKLLRKFLNKIKR-NH2]
GMall (all bacteria tested): 3.94 µM | MIC (S. aureus (MDR)): 3.125 µM | MIC (A. baumannii (MDR)): 6.25 µM | CC50 (Cytotoxicity assay): 193 µM | GM+ (Gram-positive bacteria): 3.13 µM | MIC (C. freundii (MDR)): 3.125 µM | MIC (B. subtilis ATCC 6633): 3.125 µM | GM- (Gram-negative bacteria): 4.42 µM | MIC (E. coli ATCC 25922): 3.125 µM | MIC (E. aerogenes (MDR)): 6.25 µM | HC50 [1]: >1000 µM | half-life at 2 mM (Plasma stability by HPLC): 17.4 h

Ac-GLRKVLRKFVNKIKR-NH2 [P-α-01, Ac-GLRKVLRKFVNKIKR-NH2]
MIC (S. aureus (MDR)): 25 µM | MIC (A. baumannii (MDR)): 12.5 µM | MIC (C. freundii (MDR)): 6.25 µM | MIC (B. subtilis ATCC 6633): 6.25 µM | MIC (E. coli ATCC 25922): 12.5 µM | MIC (E. aerogenes (MDR)): 50 µM

Ac-GLFKFLRKFFNKIKR-NH2 [P-β, Ac-GLFKFLRKFFNKIKR-NH2]
GMall (all bacteria tested): 7.02 µM | MIC (S. aureus (MDR)): 6.25 µM | MIC (A. baumannii (MDR)): 6.25 µM | CC50 (Cytotoxicity assay): 28.2 µM | GM+ (Gram-positive bacteria): 6.25 µM | MIC (C. freundii (MDR)): 6.25 µM | MIC (B. subtilis ATCC 6633): 6.25 µM | GM- (Gram-negative bacteria): 7.43 µM | MIC (E. coli ATCC 25922): 6.25 µM | MIC (E. aerogenes (MDR)): 12.5 µM | HC50 [1]: 136.69 µM

Ac-GLRKMLRKFMNKIKR-NH2 [P-α-06, Ac-GLRKMLRKFMNKIKR-NH2]
MIC (S. aureus (MDR)): 12.5 µM | MIC (A. baumannii (MDR)): 12.5 µM | MIC (C. freundii (MDR)): 6.25 µM | MIC (B. subtilis ATCC 6633): 6.25 µM | MIC (E. coli ATCC 25922): 12.5 µM | MIC (E. aerogenes (MDR)): 25 µM

Ac-GLWKWLRKFWNKIKR-NH2 [P-β-02, Ac-GLWKWLRKFWNKIKR-NH2]
MIC (S. aureus (MDR)): 25 µM | MIC (A. baumannii (MDR)): 12.5 µM | MIC (C. freundii (MDR)): 12.5 µM | MIC (B. subtilis ATCC 6633): 6.25 µM | MIC (E. coli ATCC 25922): 12.5 µM | MIC (E. aerogenes (MDR)): 25 µM

Ac-GLFKFLRKFFNFIKR-NH2 [P-γ, Ac-GLFKFLRKFFNFIKR-NH2]
MIC (S. aureus (MDR)): 50 µM | MIC (A. baumannii (MDR)): 12.5 µM | MIC (C. freundii (MDR)): 50 µM | MIC (B. subtilis ATCC 6633): 12.5 µM | MIC (E. coli ATCC 25922): 12.5 µM | MIC (E. aerogenes (MDR)): 50 µM

polymyxin E
half-life [2]: 0.39 h

Ac-GLRKILRKFINKIKR-NH2 [P-α-03, Ac-GLRKILRKFINKIKR-NH2]
MIC (S. aureus (MDR)): 6.25 µM | MIC (A. baumannii (MDR)): 6.25 µM | MIC (C. freundii (MDR)): 6.25 µM | MIC (B. subtilis ATCC 6633): 3.125 µM | MIC (E. coli ATCC 25922): 3.125 µM | MIC (E. aerogenes (MDR)): 12.5 µM

Ac-GLRKALRKFANKIKR-NH2 [P-α-05, Ac-GLRKALRKFANKIKR-NH2]
MIC (S. aureus (MDR)): 50 µM | MIC (A. baumannii (MDR)): 50 µM | MIC (C. freundii (MDR)): 50 µM | MIC (B. subtilis ATCC 6633): 25 µM | MIC (E. coli ATCC 25922): 50 µM | MIC (E. aerogenes (MDR)): 50 µM
